{"source": "ChEMBL document CHEMBL5150070", "about": "“Tricyclic SpiroLactams Kill Mycobacteria In Vitro and In Vivo by Inhibiting Type II NADH Dehydrogenases” (J Med Chem, 2022)", "key": {"[1]": {"test_system": "Mycobacterium tuberculosis", "assay": "Antimycobacterial activity against Mycobacterium tuberculosis H37Rv assessed as reduction in bacterial cell growth by measuring resazurin reduction incubated for 6 days by fluorescence microplate based assay", "type": "functional", "conditions": "time 6 day"}, "[2]": {"molecular_target": "T1, Type II NADH:quinone oxidoreductase NdhA (Mycobacterium tuberculosis, UniProt P95200)", "T1 sequence (P95200 whole entry)": "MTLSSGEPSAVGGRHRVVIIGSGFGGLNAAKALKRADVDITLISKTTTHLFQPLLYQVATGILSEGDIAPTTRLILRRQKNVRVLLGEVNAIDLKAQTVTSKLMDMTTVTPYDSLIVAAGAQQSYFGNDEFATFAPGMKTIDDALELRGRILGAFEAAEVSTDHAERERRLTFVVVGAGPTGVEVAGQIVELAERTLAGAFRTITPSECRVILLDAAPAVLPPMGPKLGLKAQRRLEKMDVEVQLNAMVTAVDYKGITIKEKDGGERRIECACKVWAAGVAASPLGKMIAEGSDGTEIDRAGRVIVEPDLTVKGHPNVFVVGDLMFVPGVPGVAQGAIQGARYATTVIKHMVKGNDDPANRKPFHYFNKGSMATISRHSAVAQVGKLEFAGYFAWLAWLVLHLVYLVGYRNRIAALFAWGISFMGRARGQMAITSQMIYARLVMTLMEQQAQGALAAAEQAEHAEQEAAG", "assay": "Inhibition of Mycobacterium smegmatis MC2 155 recombinant ndhA assessed as rate of NADH oxidation in the presence of an electron acceptor menadione", "parameters": "species or system Mycolicibacterium smegmatis"}, "[3]": {"test_system": "Mycobacterium tuberculosis", "assay": "Antibiotic activity against Mycobacterium tuberculosis H37Rv assessed as reduction in bacterial cell growth by measuring resazurin reduction incubated for 6 days by fluorescence microplate based assay", "type": "functional", "conditions": "144 h, time 6 day"}, "Mycobacterium marinum [4]": {"test_system": "Mycobacterium marinum", "assay": "Antibiotic activity against Mycobacterium marinum M strain assessed as reduction in bacterial cell growth by measuring resazurin reduction incubated for 6 days by fluorescence microplate based assay", "type": "functional", "conditions": "144 h, time 6 day"}, "Mycobacterium avium": {"test_system": "Mycobacterium avium", "assay": "Antibiotic activity against Mycobacterium avium TMC 724, ATCC-25291 assessed as reduction in bacterial cell growth by measuring resazurin reduction incubated for 6 days by fluorescence microplate based assay", "type": "functional", "conditions": "TMC 724, ATCC-25291, 144 h, time 6 day"}, "[5]": {"test_system": "Mycolicibacterium smegmatis", "assay": "Antibiotic activity against Mycobacterium smegmatis mc2155 assessed as reduction in bacterial cell growth by measuring resazurin reduction incubated for 6 days by fluorescence microplate based assay", "type": "functional", "conditions": "mc2155, 144 h, time 6 day"}, "[6]": {"test_system": "Mycobacteroides abscessus", "assay": "Antibiotic activity against Mycobacterium abscessus CIP104536, Smooth variant assessed as reduction in bacterial cell growth by measuring resazurin reduction incubated for 6 days by fluorescence microplate based assay", "type": "functional", "conditions": "144 h, time 6 day"}, "[7]": {"test_system": "Mycobacteroides abscessus", "assay": "Antibiotic activity against Mycobacterium abscessus CIP104536, Rough variant assessed as reduction in bacterial cell growth by measuring resazurin reduction incubated for 6 days by fluorescence microplate based assay", "type": "functional", "conditions": "144 h, time 6 day"}, "Bacillus subtilis": {"test_system": "Bacillus subtilis", "assay": "Antibiotic activity against Bacillus subtilis ATCC6633 assessed as reduction in bacterial cell growth by measuring resazurin reduction incubated for 6 days by fluorescence microplate based assay", "type": "functional", "conditions": "ATCC6633, 144 h, time 6 day"}, "Staphylococcus aureus": {"test_system": "Staphylococcus aureus", "assay": "Antibiotic activity against Staphylococcus aureus SH1000 assessed as reduction in bacterial cell growth by measuring resazurin reduction incubated for 6 days by fluorescence microplate based assay", "type": "functional", "conditions": "SH1000, 144 h, time 6 day", "outline": "(§1)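 E. coli BW25113, E. coli ΔtolC and S. aureus SH1000 were cultured and tested in cation-adjusted Mueller Hinton II broth. Viability was read by adding resazurin and measuring resorufin fluorescence at Ex 530 nm / Em 590 nm.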"}, "Escherichia coli": {"test_system": "Escherichia coli", "assay": "Antibiotic activity against Escherichia coli deltatolC BW25113 deltatolC assessed as reduction in bacterial cell growth by measuring resazurin reduction incubated for 6 days by fluorescence microplate based assay", "type": "functional", "conditions": "144 h, time 6 day", "outline": "as §1"}, "Pseudomonas aeruginosa": {"test_system": "Pseudomonas aeruginosa", "assay": "Antibiotic activity against Pseudomonas aeruginosa POA1 assessed as reduction in bacterial cell growth by measuring resazurin reduction incubated for 6 days by fluorescence microplate based assay", "type": "functional", "conditions": "POA1, 144 h, time 6 day"}, "Klebsiella pneumoniae": {"test_system": "Klebsiella pneumoniae", "assay": "Antibiotic activity against Klebsiella pneumoniae LMG 2095 assessed as reduction in bacterial cell growth by measuring resazurin reduction incubated for 6 days by fluorescence microplate based assay", "type": "functional", "conditions": "LMG 2095, 144 h, time 6 day"}, "Acinetobacter baumannii": {"test_system": "Acinetobacter baumannii", "assay": "Antibiotic activity against Acinetobacter baumannii LMG-17978 assessed as reduction in bacterial cell growth by measuring resazurin reduction incubated for 6 days by fluorescence microplate based assay", "type": "functional", "conditions": "LMG-17978, 144 h, time 6 day"}, "[8]": {"test_system": "Mycobacterium tuberculosis", "assay": "Bactericidal activity against Non-replicating Mycobacterium tuberculosis ss18b-lux assessed as bacterial killing by measuring CFU after 1 week", "type": "functional, organism-based", "conditions": "time 1.0 weeks, DDE = dose-dependent effect", "outline": "(§2)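 Streptomycin-dependent 18b-lux starved of streptomycin for 14 days (OD600 reset to 0.2 on days 7 and 13) to become non-replicating. Diluted to OD600 0.15 on dispensed compound and held at 37°C. On day 7, active wells plated on 7H11-OADC with 50 µg/mL streptomycin and incubated up to 8 weeks for cfu.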"}, "[9]": {"test_system": "Mycobacterium tuberculosis", "assay": "Bactericidal activity against Non-replicating Mycobacterium tuberculosis ss18b-lux assessed as decrease in colony forming unit measured at 4.8 uM after 1 weeks", "type": "functional", "outline": "as §2"}, "[10]": {"test_system": "Mycobacterium tuberculosis", "assay": "Inhibition of Ndh2 in Mycobacterium tuberculosis assessed as increase in NADH/NAD+ ratio at 600 nM measured after 24 hrs", "outline": "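Mid-log H37Rv diluted to OD600 0.3 and exposed to compound at 37°C for 2 and 24 h. Pellets extracted in 0.2 M HCl (NAD⁺) or 0.2 M NaOH (NADH), bead-milled, heated 55°C 10 min, neutralised. NAD/NADH-Glo luminescence read against an NADH standard curve, corrected for OD600. Three independent experiments, duplicate technical replicates.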"}, "[11]": {"test_system": "Mycobacterium tuberculosis", "assay": "Inhibition of Ndh2 in Mycobacterium tuberculosis assessed as decrease in ATP concentration measured after 24 hrs", "conditions": "DDE = dose-dependent effect", "outline": "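Log-phase H37Rv diluted to OD600 0.01 in complete 7H9 and exposed in 96-well plates to compound added from a 100× DMSO stock, at 37°C. ATP measured with BacTiter-Glo luminescence after 4 and 24 h; three independent experiments.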"}, "[12]": {"assay": "Metabolic stability in mouse liver microsomes", "type": "ADME, Microsome"}, "Mycobacterium marinum [13]": {"test_system": "Mycobacterium marinum", "assay": "in vivo antimycobacterial efficacy in Mycobacterium marinum infected zebrafish larvae assessed as reduction in bacterial burden at 0.25 to 2 micog/ml measured after 2 to 4 days off post infection", "type": "functional, organism-based", "conditions": "time 2-4 day"}, "[14]": {"assay": "Toxicity in noninfected zebrafish larvae assessed as larval development", "parameters": "species or system Danio rerio", "conditions": "in vivo"}, "Mycobacterium marinum [15]": {"test_system": "Mycobacterium marinum", "assay": "In vivo antimycobacterial efficacy in Mycobacterium marinum expressing Wasabi infected zebrafish larvae assessed as prolongation of survival treated for 4 days after 1 day post infection", "type": "functional, organism-based", "conditions": "dose 0.3-1.2 µM, time 4.0 day, DDE = dose-dependent effect", "outline": "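Golden mutant or Tg(mpeg1:mCherry) zebrafish embryos were dechorionated and anaesthetised in 0.016% tricaine. At 30 hpf, 2–3 nL containing about 200–250 cfu of Wasabi-expressing M. marinum M (pTEC15) was injected into the caudal vein. The inoculum was confirmed by plating on 7H10. Embryos were kept in E3 at 28.5 °C, 12 per well, to follow infection and survival.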"}, "Mycobacterium marinum [16]": {"test_system": "Mycobacterium marinum", "assay": "In vivo antimycobacterial efficacy in Mycobacterium marinum expressing Wasabi infected zebrafish larvae assessed as prolongation of survival time at 4.8 uM treated for 4 days after 1 day post infection", "type": "functional", "conditions": "time 4 day"}}, "note": "Calls of active or inactive are those of the source. The rule behind the calls is not given here."}
{"compound": "CC(C)[C@H]1CO[C@]23CCN(Cc4ccc(C(F)(F)F)cc4)C[C@H]2CCC(=O)N13", "values": [{"measurement": "MIC98", "setting": "[1]", "result": 0.1, "unit": "µM"}, {"measurement": "IC50", "setting": "[2]", "result": 59, "unit": "nM"}, {"measurement": "MIC", "setting": "[3]", "result": 0.1, "unit": "µM"}, {"measurement": "MIC", "setting": "Mycobacterium marinum [4]", "result": 0.19, "unit": "µM"}, {"measurement": "MIC", "setting": "Mycobacterium avium", "result": 0.55, "unit": "µM"}, {"measurement": "MIC", "setting": "[5]", "result": 1.3, "unit": "µM"}, {"measurement": "MIC", "setting": "[6]", "result": 5, "unit": "µM"}, {"measurement": "MIC", "setting": "[7]", "result": 6.3, "unit": "µM"}, {"measurement": "MIC", "setting": "Bacillus subtilis", "result": "> 100", "unit": "µM"}, {"measurement": "MIC", "setting": "Staphylococcus aureus", "result": "> 100", "unit": "µM"}, {"measurement": "MIC", "setting": "Escherichia coli", "result": 100, "unit": "µM"}, {"measurement": "MIC", "setting": "Pseudomonas aeruginosa", "result": "> 100", "unit": "µM"}, {"measurement": "MIC", "setting": "Klebsiella pneumoniae", "result": "> 100", "unit": "µM"}, {"measurement": "MIC", "setting": "Acinetobacter baumannii", "result": "> 100", "unit": "µM"}, {"measurement": "Activity", "setting": "[8]", "result": "Dde"}, {"measurement": "Activity", "setting": "[9]", "result": 1, "unit": "log10CFU"}, {"measurement": "inhibition", "setting": "[10]", "result": "Active"}, {"measurement": "inhibition", "setting": "[11]", "result": "Dde"}, {"measurement": "Drug metabolism", "setting": "[12]", "result": "Metabolite_Detected"}, {"measurement": "Activity", "setting": "Mycobacterium marinum [13]", "result": "Active"}, {"measurement": "Activity", "setting": "[14]", "result": "Non-Toxic"}, {"measurement": "Activity", "setting": "Mycobacterium marinum [15]", "result": "Dde"}, {"measurement": "Time", "setting": "Mycobacterium marinum [16]", "result": 3, "unit": "days"}]}
